Measured values from ChEMBL document CHEMBL5724801, “EUbOPEN Chemogenomics Library - Multiplex” (2024).
“And” between values parts separate entries of the source, which are not always exact repeats. Equal entries are not always repeated.

Key:
Fibroblast = test: Multiplex assay against human fibroblast; assay type: toxicity, cell-based
Summary of the method: (§1)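 Live cells were stained at seeding with Hoechst33342, BioTracker Green Microtubule Cytoskeleton Dye, MitoTracker Red and Annexin V Alexa Fluor 680, then imaged on a CQ1 microscope at 37°C and 5% CO2 after compound addition. CellPathfinder machine-learning gating split cells into Hoechst high-intensity objects or normal cells. Normal cells were split into healthy, pyknosed or fragmented nuclei, and pyknosed cells into mitotic or apoptotic. Tubulin, mitochondrial-mass and membrane-permeability phenotypes are per cents of healthy-nucleus cells.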

U2OS = test: Multiplex assay against U2OS; assay type: toxicity, cell-based; details: human; summary of the method: as §1
[1] = 12 h, 1 µM, compound concentration 1 uM
[2] = 12 h, 10 µM, compound concentration 10 uM
[3] = 24 h, 1 µM, compound concentration 1 uM
[4] = 24 h, 10 µM, compound concentration 10 uM
[5] = 48 h, 1 µM, compound concentration 1 uM
[6] = 48 h, 10 µM, compound concentration 10 uM

## O=C(O)CCC/C=C\CC1C(O)CC(O)C1/C=C/C(O)COc1cccc(Cl)c1 (stereo not drawn) [CLOPROSTENOL]
Fibroblast; [1]
  Population Apoptotic (%): 41% and 20%
  Population Fragmented Nuclei (%): 15% and 22%
  Population Healthy Nuclei (%): 68% and 52%
  Population Hoechst High Intensity Objects (%): 0% and 2%
  Population Membrane Permeable-Phenotype (%): 0% and 8%
  Population Mitochondria Different-Phenotype (%): 2%
  Population Mitotic Cells (%): 58% and 80%
  Population Normal (%): 100% and 97%
  Population Pyknosed Nuclei (%): 15% and 25%
  Population Tubulin-Different-Phenotype (%): 22% and 52%
  Total Cell Count: 153 and 141
Fibroblast; [2]
  Population Apoptotic (%): 38% and 23%
  Population Fragmented Nuclei (%): 23%
  Population Healthy Nuclei (%): 58% and 43%
  Population Hoechst High Intensity Objects (%): 12% and 4%
  Population Membrane Permeable-Phenotype (%): 0% and 11%
  Population Mitochondria Different-Phenotype (%): 4% and 9%
  Population Mitotic Cells (%): 61% and 76%
  Population Normal (%): 87% and 95%
  Population Pyknosed Nuclei (%): 18% and 34%
  Population Tubulin-Different-Phenotype (%): 31% and 53%
  Total Cell Count: 212 and 105
Fibroblast; [3]
  Population Apoptotic (%): 41% and 18%
  Population Fragmented Nuclei (%): 19% and 27%
  Population Healthy Nuclei (%): 62% and 49%
  Population Hoechst High Intensity Objects (%): 0% and 3%
  Population Membrane Permeable-Phenotype (%): 1% and 7%
  Population Mitochondria Different-Phenotype (%): 3% and 5%
  Population Mitotic Cells (%): 58% and 81%
  Population Normal (%): 99% and 96%
  Population Pyknosed Nuclei (%): 18% and 23%
  Population Tubulin-Different-Phenotype (%): 26% and 53%
  Total Cell Count: 161 and 144
Fibroblast; [4]
  Population Apoptotic (%): 41% and 59%
  Population Fragmented Nuclei (%): 24% and 28%
  Population Healthy Nuclei (%): 57% and 50%
  Population Hoechst High Intensity Objects (%): 12% and 3%
  Population Membrane Permeable-Phenotype (%): 2% and 7%
  Population Mitochondria Different-Phenotype (%): 3%
  Population Mitotic Cells (%): 58% and 40%
  Population Normal (%): 87% and 96%
  Population Pyknosed Nuclei (%): 18% and 21%
  Population Tubulin-Different-Phenotype (%): 24% and 57%
  Total Cell Count: 218 and 107
Fibroblast; [5]
  Population Apoptotic (%): 65% and 36%
  Population Fragmented Nuclei (%): 21% and 37%
  Population Healthy Nuclei (%): 59% and 43%
  Population Hoechst High Intensity Objects (%): 2% and 3%
  Population Membrane Permeable-Phenotype (%): 2% and 12%
  Population Mitochondria Different-Phenotype (%): 2% and 10%
  Population Mitotic Cells (%): 34% and 64%
  Population Normal (%): 97% and 96%
  Population Pyknosed Nuclei (%): 19% and 18%
  Population Tubulin-Different-Phenotype (%): 25% and 63%
  Total Cell Count: 156 and 137
Fibroblast; [6]
  Population Apoptotic (%): 46% and 55%
  Population Fragmented Nuclei (%): 25% and 41%
  Population Healthy Nuclei (%): 57% and 49%
  Population Hoechst High Intensity Objects (%): 13% and 8%
  Population Membrane Permeable-Phenotype (%): 0% and 4%
  Population Mitochondria Different-Phenotype (%): 2% and 4%
  Population Mitotic Cells (%): 53% and 44%
  Population Normal (%): 86% and 91%
  Population Pyknosed Nuclei (%): 16% and 9%
  Population Tubulin-Different-Phenotype (%): 30% and 61%
  Total Cell Count: 205 and 108
U2OS; [1]
  Population Apoptotic (%): 77% and 75%
  Population Fragmented Nuclei (%): 30% and 11%
  Population Healthy Nuclei (%): 60% and 82%
  Population Hoechst High Intensity Objects (%): 3% and 0%
  Population Membrane Permeable-Phenotype (%): 2% and 6%
  Population Mitochondria Different-Phenotype (%): 0% and 3%
  Population Mitotic Cells (%): 22% and 25%
  Population Normal (%): 96% and 100%
  Population Pyknosed Nuclei (%): 9% and 6%
  Population Tubulin-Different-Phenotype (%): 1% and 2%
  Total Cell Count: 201 and 129
U2OS; [2]
  Population Apoptotic (%): 92% and 45%
  Population Healthy Nuclei (%): 60% and 81%
  Population Hoechst High Intensity Objects (%): 2% and 0%
  Population Membrane Permeable-Phenotype (%): 8% and 9%
  Population Mitochondria Different-Phenotype (%): 1% and 6%
  Population Normal (%): 97% and 100%
  Population Pyknosed Nuclei (%): 10% and 8%
  Population Tubulin-Different-Phenotype (%): 3%
  Total Cell Count: 272 and 131
U2OS; [3]
  Population Apoptotic (%): 81% and 75%
  Population Fragmented Nuclei (%): 24% and 15%
  Population Healthy Nuclei (%): 63% and 77%
  Population Hoechst High Intensity Objects (%): 1% and 0%
  Population Membrane Permeable-Phenotype (%): 4% and 6%
  Population Mitochondria Different-Phenotype (%): 2%
  Population Mitotic Cells (%): 18% and 25%
  Population Normal (%): 98% and 100%
  Population Pyknosed Nuclei (%): 11% and 7%
  Population Tubulin-Different-Phenotype (%): 2% and 4%
  Total Cell Count: 237 and 157
U2OS; [4]
  Population Apoptotic (%): 90% and 70%
